Laboratory results: ChEMBL document CHEMBL1800025 (J Med Chem, 2011)
Active and inactive are the calls of the source. The rule behind the calls is not given here.

What was measured:
[1] = biological target: Dual specificity tyrosine-phosphorylation-regulated kinase 1A (Rattus norvegicus, UniProt Q63470); assay: Inhibition of rat recombinant GST-tagged DYRK1A using KKISGRLSPIMTEQ as substrate and [gamma32]-ATP after 30 mins by scintillation counting
Summary of the method: (§1)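 GST fusion kinases expressed in E. coli and purified on glutathione-agarose; DYRK1A is rat, DYRK2 is human. Assay buffer A (25 mM Tris-HCl pH 7.5, 10 mM MgCl2, 1 mM EGTA, 1 mM DTT, 50 μg/mL heparin) plus 0.15 mg/mL BSA. Product captured on P81 paper, washed in 1% phosphoric acid, scintillation counted. Activity expressed as percent of uninhibited control.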

[2] = biological target: T1, Dual specificity tyrosine-phosphorylation-regulated kinase 2 (Homo sapiens, UniProt Q92630); assay: Inhibition of human recombinant GST-tagged DYRK2 using KKISGRLSPIMTEQ as substrate and [gamma32]-ATP after 30 mins by scintillation counting; summary of the method: as §1
T1 sequence (Q92630 whole entry): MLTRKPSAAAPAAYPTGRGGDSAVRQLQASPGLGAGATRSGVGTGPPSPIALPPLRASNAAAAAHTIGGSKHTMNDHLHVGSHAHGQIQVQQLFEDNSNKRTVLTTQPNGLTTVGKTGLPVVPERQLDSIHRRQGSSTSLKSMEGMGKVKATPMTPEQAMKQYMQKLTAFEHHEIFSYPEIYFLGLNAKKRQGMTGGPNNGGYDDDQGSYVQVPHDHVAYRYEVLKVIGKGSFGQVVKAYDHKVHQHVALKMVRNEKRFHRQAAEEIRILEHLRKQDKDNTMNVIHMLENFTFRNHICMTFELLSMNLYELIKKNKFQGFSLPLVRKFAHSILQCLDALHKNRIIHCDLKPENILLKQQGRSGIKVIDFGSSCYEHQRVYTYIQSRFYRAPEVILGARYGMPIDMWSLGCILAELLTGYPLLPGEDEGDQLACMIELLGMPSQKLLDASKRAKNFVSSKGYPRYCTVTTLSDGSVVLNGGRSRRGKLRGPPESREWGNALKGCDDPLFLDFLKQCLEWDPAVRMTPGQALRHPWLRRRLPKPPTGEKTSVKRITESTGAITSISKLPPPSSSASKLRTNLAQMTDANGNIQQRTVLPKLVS

[3] = biological target: Dual specificity protein kinase CLK1 (Mus musculus, UniProt P22518); assay: Inhibition of mouse recombinant GST-tagged CLK1 using GRSRSRSRSRSR as substrate
Summary of the method: (§2)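 Mouse GST-fusion CLK1 or CLK3 expressed in E. coli. Assay buffer A (Tris-HCl pH 7.5, MgCl2, EGTA, DTT, heparin) plus 0.15 mg/mL BSA. RS peptide 1 μg/assay, 15 μM ATP final, 30 C. Blank subtracted; activity expressed as percent of activity without inhibitor. DMSO controls. Concentration range up to 10 μM.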

[4] = biological target: Dual specificity protein kinase CLK3 (Mus musculus, UniProt O35492); assay: Inhibition of mouse recombinant GST-tagged CLK3 using GRSRSRSRSRSR as substrate; summary of the method: as §2
[5] = biological target: Serine/threonine-protein kinase pim-1 (Homo sapiens, UniProt P11309); assay: Inhibition of human recombinant Pim1
Summary of the method: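 Kinase assayed in buffer C (25 mM Mops pH 7.2, 60 mM beta-glycerophosphate, 30 mM p-nitrophenylphosphate, 15 mM MgCl2, 5 mM EGTA, 1 mM DTT, 0.1 mM vanadate) with 1 mg/mL histone H1. DMSO controls.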

Sus scrofa = species on record: Sus scrofa; assay: Inhibition of pig brain CK1 delta/epsilon using RRKHAAIGpSAYSITA as substrate at 10 uM
Summary of the method: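 Native CK1δ/ε from porcine brain, assayed in 3-fold diluted buffer C with 25 μM CKS peptide substrate. 15 μM ATP final, 30 C. Activity is percent of uninhibited control after blank subtraction, with DMSO controls. Inhibitor tested over a range of concentrations up to 10 μM.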

[6] = biological target: Glycogen synthase kinase-3 alpha/beta (Sus scrofa); assay: Inhibition of pig brain GSK-3alpha/beta
[7] = system: Cyclin-dependent kinase 5/p25 (Homo sapiens); assay: Inhibition of human recombinant CDK5/p25 at 10 uM

Sequence of Dual specificity protein kinase CLK1 (P22518 whole entry, the tested form may be a part): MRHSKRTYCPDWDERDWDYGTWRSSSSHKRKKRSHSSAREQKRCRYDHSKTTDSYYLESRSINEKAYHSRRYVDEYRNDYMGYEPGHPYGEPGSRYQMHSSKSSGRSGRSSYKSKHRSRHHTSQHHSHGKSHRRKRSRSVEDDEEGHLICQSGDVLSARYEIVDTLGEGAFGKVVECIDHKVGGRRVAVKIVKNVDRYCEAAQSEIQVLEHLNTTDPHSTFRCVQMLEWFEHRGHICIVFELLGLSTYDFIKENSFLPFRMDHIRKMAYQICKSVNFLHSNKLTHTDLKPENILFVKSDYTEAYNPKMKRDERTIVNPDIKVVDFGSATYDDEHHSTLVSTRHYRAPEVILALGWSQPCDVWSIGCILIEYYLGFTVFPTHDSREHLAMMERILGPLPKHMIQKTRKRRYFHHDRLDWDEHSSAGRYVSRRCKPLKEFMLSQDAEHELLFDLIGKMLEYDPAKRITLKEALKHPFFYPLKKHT
Sequence of Dual specificity protein kinase CLK3 (O35492 whole entry): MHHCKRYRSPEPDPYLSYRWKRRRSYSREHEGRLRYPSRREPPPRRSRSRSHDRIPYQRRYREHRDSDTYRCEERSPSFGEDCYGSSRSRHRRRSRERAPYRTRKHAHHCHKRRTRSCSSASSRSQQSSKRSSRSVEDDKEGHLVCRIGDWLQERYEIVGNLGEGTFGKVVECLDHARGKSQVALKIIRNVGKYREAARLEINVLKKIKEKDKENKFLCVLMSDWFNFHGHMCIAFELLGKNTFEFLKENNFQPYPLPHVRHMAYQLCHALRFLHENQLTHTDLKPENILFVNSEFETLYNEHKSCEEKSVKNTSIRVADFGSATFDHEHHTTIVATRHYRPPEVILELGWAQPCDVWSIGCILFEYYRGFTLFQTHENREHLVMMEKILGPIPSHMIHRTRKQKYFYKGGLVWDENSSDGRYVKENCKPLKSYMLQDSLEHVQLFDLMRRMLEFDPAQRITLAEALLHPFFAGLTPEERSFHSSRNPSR
Sequence of Serine/threonine-protein kinase pim-1 (P11309 whole entry): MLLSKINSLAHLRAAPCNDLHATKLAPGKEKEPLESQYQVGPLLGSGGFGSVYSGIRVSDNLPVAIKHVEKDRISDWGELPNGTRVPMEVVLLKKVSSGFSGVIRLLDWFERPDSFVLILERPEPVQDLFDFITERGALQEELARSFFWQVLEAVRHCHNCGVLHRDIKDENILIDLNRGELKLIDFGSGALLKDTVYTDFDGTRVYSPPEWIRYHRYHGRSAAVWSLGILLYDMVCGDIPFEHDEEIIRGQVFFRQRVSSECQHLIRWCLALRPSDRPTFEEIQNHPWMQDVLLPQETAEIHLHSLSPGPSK

CN1C(=O)/C(=C/c2ccc3c(c2)OCO3)N=C1NCc1ccc2c(c1)OCO2
IC50 [1]: 3200 nM
IC50 [2]: 3300 nM
IC50 [3]: 230 nM
IC50 [4]: > 10000 nM
IC50 [5]: 590 nM
inhibition (Sus scrofa): inactive

CN1C(=O)/C(=C/c2ccc3c(c2)OCO3)N=C1Nc1ccccc1
IC50 [1]: 310 nM
IC50 [2]: 460 nM
IC50 [3]: 84 nM
IC50 [4]: 4600 nM
IC50 [5]: 2600 nM
inhibition (Sus scrofa): inactive

CN1C(=O)/C(=C/c2ccc3c(c2)OCO3)N=C1NCc1ccccc1
IC50 [1]: 380 nM
IC50 [2]: 560 nM
IC50 [3]: 200 nM
IC50 [4]: 940 nM
IC50 [5]: 3700 nM
inhibition (Sus scrofa): inactive
IC50 [6]: > 10000 nM
inhibition [7]: inactive

CN1C(=O)/C(=C/c2ccc3c(c2)OCO3)N=C1Nc1ccc2c(c1)OCO2
IC50 [1]: 400 nM
IC50 [2]: 100 nM
IC50 [3]: 160 nM
IC50 [4]: > 10000 nM
IC50 [5]: > 10000 nM
inhibition (Sus scrofa): inactive
IC50 [6]: 5800 nM
inhibition [7]: inactive

CC(=O)NC1=N/C(=C\c2ccc3c(c2)OCO3)C(=O)N1C
IC50 [1]: 3100 nM
IC50 [2]: 5100 nM
IC50 [3]: 2400 nM
IC50 [4]: > 10000 nM
IC50 [5]: > 10000 nM
inhibition (Sus scrofa): inactive

CC(C)NC1=N/C(=C\c2ccc3c(c2)OCO3)C(=O)N1C
IC50 [1]: 390 nM
IC50 [2]: 530 nM
IC50 [3]: 260 nM
IC50 [4]: 2000 nM
IC50 [5]: 4000 nM
inhibition (Sus scrofa): inactive

CN1C(=O)/C(=C/c2ccc3c(c2)OCO3)N=C1NC1CCCC1
IC50 [1]: 3700 nM
IC50 [2]: 6000 nM
IC50 [3]: 140 nM
IC50 [4]: > 10000 nM
IC50 [5]: 300 nM
inhibition (Sus scrofa): inactive

CCCNC1=N/C(=C\c2ccc3c(c2)OCO3)C(=O)N1C
IC50 [1]: 540 nM
IC50 [2]: 550 nM
IC50 [3]: 310 nM
IC50 [4]: 1200 nM
IC50 [5]: 4500 nM
inhibition (Sus scrofa): inactive

CN1C(=O)/C(=C/c2ccc3c(c2)OCO3)N=C1NCCCCCO
IC50 [1]: 2100 nM
IC50 [2]: 2000 nM
IC50 [3]: 140 nM
IC50 [4]: 7000 nM
IC50 [5]: 6100 nM
inhibition (Sus scrofa): inactive

O=C1NC(Nc2ccc(O)cc2)=N/C1=C\c1ccc2c(c1)OCO2
IC50 [1]: 96 nM
IC50 [2]: 60 nM
IC50 [3]: 60 nM
IC50 [4]: 520 nM
IC50 [5]: 1200 nM
inhibition (Sus scrofa): inactive

O=C1NC(Nc2ccc3c(c2)OCO3)=N/C1=C\c1ccc2c(c1)OCO2
IC50 [1]: 66 nM
IC50 [2]: 40 nM
IC50 [3]: 170 nM
IC50 [4]: 360 nM
IC50 [5]: 5000 nM
inhibition (Sus scrofa): inactive

CNC1=N/C(=C\c2ccc3c(c2)OCO3)C(=O)N1C
IC50 [1]: 2100 nM
IC50 [2]: 2200 nM
IC50 [3]: 770 nM
IC50 [4]: 3200 nM
IC50 [5]: 3500 nM
inhibition (Sus scrofa): inactive

COc1ccc(NC2=N/C(=C\c3ccc4c(c3)OCO4)C(=O)N2)cc1
IC50 [1]: 110 nM
IC50 [2]: 80 nM
IC50 [3]: 830 nM
IC50 [4]: 10000 nM
IC50 [5]: > 10000 nM
inhibition (Sus scrofa): inactive

Cc1ccc(NC2=N/C(=C\c3ccc4c(c3)OCO4)C(=O)N2)cc1
IC50 [1]: 170 nM
IC50 [2]: 61 nM
IC50 [3]: 320 nM
IC50 [4]: > 10000 nM
IC50 [5]: 9000 nM
inhibition (Sus scrofa): inactive

CN1C(=O)/C(=C/c2ccc3c(c2)OCO3)N=C1Nc1ccc(O)cc1
IC50 [1]: 440 nM
IC50 [2]: 1100 nM
IC50 [3]: 1000 nM
IC50 [4]: 3900 nM
IC50 [5]: 4000 nM
inhibition (Sus scrofa): inactive

COCCNC1=N/C(=C\c2ccc3c(c2)OCO3)C(=O)N1C
IC50 [1]: 570 nM
IC50 [2]: 770 nM
IC50 [3]: 73 nM
IC50 [4]: 3100 nM
IC50 [5]: > 10000 nM
inhibition (Sus scrofa): inactive

CN1C(=O)/C(=C/c2ccc3c(c2)OCO3)N=C1NCCCO
IC50 [1]: 280 nM
IC50 [2]: 470 nM
IC50 [3]: 233 nM
IC50 [4]: 3900 nM
IC50 [5]: 6500 nM
inhibition (Sus scrofa): inactive

CCCCNC1=N/C(=C\c2ccc3c(c2)OCO3)C(=O)N1C
IC50 [1]: 500 nM
IC50 [2]: 610 nM
IC50 [3]: 130 nM
IC50 [4]: 1100 nM
IC50 [5]: 4600 nM
inhibition (Sus scrofa): inactive
